# Bioassay records (PubChem BioAssay)
# Only some compounds are listed: those with a hit (about 2.5% of all), similar ones and a draw of the others.
# A1 inh = inhibitors of the anti-apoptotic protein A1, read as caspase activation | MEF A1-2A-BIM cells, Caspase-Glo 3/7 luminescence, 3 h; percent of clofoctol response, vehicle zero | caspase activation, % (test concentration not listed) | actives 0.066% (n = 330,000);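 active = over half of replicate activation scores above 10%, or exactly half above 10 with the replicate mean above 10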
# MC4R ag barr = agonists of human melanocortin 4 receptor (MC4R) beta-arrestin; P32245; U2OS MC4R beta-arrestin complementation, luminescence; percent of melanotan II response, DMSO zero; activation, % at 8.9 µM; actives 0.98% (n = 360,000); AID 540308;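 active = activation above a per-plate cutoff, the mean activation of sample wells on that plate plus 3 SD, cut at about 8% in these data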
# Target sequence (P32245 whole entry, looked up): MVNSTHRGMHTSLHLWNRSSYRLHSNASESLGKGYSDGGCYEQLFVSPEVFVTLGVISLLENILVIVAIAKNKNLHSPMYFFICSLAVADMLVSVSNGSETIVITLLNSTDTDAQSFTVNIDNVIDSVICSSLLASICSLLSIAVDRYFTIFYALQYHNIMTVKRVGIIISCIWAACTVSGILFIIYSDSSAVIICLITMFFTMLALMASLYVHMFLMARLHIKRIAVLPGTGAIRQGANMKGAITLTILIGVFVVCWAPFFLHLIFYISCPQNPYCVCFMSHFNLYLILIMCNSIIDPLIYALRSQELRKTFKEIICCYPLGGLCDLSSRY
# Tb MetRS inh = Trypanosoma brucei MetRS inhibition; purified T. brucei MetRS, ATP depletion, Kinase-Glo luminescence; inhibition, % at 11.9 µM; actives 0.4% (n = 360,000); AID 624268;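 active = inhibition above a per-plate cutoff of the control wells' mean inhibition plus 3 SD, cut at about 5.5% in these data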;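 note: 0% = DMSO wells median and 100% = median of wells with control inhibitor compound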
#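 assay system = parasite MetRS enzyme | timing = 15 min preincubation, 2 h reaction, all 25 °C | evaluation = percent inhibition relative to median high and low control wells | medium = HEPES buffer containing pyrophosphatase, BSA, spermine, DTT | compound = single dose, 11.9 µM final nominal, 0.9% final DMSO | detection = Kinase-Glo luminescence, ATP depletion format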
# NALP3 yeast inh = inhibitors of NALP3 inflammasome in yeast | Yeast reconstituted NLRP3/ASC/caspase-1, beta-gal luminescence, 24 h | inhibition, % at 10 µM | actives 0.39% (n = 330,000) | AID 2825;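 active = inhibition of 50% or more; inactive = inhibition below 50%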;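 note: plate controls were induced DMSO wells for no effect and uninduced yeast grown without galactose for full effect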
# MC4R antag cAMP = blocks human MC4R cAMP signaling. MC4R-expressing cells, MTII-stimulated cAMP, LANCE TR-FRET. inhibition, % at 6.5 µM. actives 0.48% (n = 360,000). AID 540295;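 active = inhibition above its plate's cutoff, the mean of tested wells on that plate plus 3 SD, cut at about 29% in these data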;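 note: 0% = Melanotan II alone and 100% = Melanotan II plus saturating MCL0020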
#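 Material: U2OS-MC4R stable cell line | Reagent: Melanotan II challenge after compound preincubation | Doses: One concentration, 6.5 µM nominal | Incubation: 30-min compound preincubation, 1-h Melanotan II challenge, 1-h detection, room temperature | Signal: TR-FRET cAMP assay | Replicates: One well per compound, no replicates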
# NALP1 yeast inh = blocks the NALP1 inflammasome reconstituted in yeast; S. cerevisiae NALP1/ASC/caspase-1 growth, X-gal OD620, 72 h; inhibition, % at 10 µM; actives 0.61% (n = 280,000); in the data active = inhibition mostly above about 24%, no sharp cut-off; inactive = mostly below about 32%
# Tb MetRS conf = confirmation of Trypanosoma brucei MetRS inhibitors. shares compounds with Tb MetRS inh. T. brucei MetRS enzyme, luminescence (ATP depletion). inhibition, % at 11.9 µM. actives 93% (n = 1,400); in the data active = inhibition above about 7%
# Jurkat cytotox = Jurkat T cell cytotoxicity for MetRS hits. inhibition, % at 8.3 µM. shares compounds with Tb MetRS inh. actives 12% (n = 1,400). AID 624413. Jurkat cells viability, ATP luminescence; in the data active = inhibition above about 15%;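 note: 0% = vehicle and 100% = reference inhibitor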
# Tb MetRS inh FP = inhibits T. brucei methionyl tRNA synthetase in orthogonal FP test | shares compounds with Tb MetRS inh | purified T. brucei MetRS, fluorescence polarization | inhibition, % at 11.9 µM | actives 44% (n = 1,400); in the data active = inhibition above about 17%;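 note: 0% = vehicle wells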
# * = called active by the depositor; nt = no result shown.
SMILES,A1 inh,MC4R ag barr,Tb MetRS inh,NALP3 yeast inh,MC4R antag cAMP,NALP1 yeast inh,Tb MetRS conf,Jurkat cytotox,Tb MetRS inh FP
CCCC1(CCC)C(=O)NC(=Nc2ccccc2)NC1=O,-0.2,4.8,12.0*,14.5,-7.8,3.0,18.7*,-6.3,7.4
C[C@](N)(CCP(=O)(O)O)C(=O)O,0.9,-0.8,-0.5,3.3,2.8,nt,nt,nt,nt
CCCC(C)C1(CC)C(=O)NC(=Nc2ccccc2)NC1=O (centres undefined),0.2,-0.6,8.7*,-14.7,1.8,10.4,17.6*,4.9,8.7
OC(CNCCc1c[nH]c2ccccc12)c1ccccc1 (centres undefined),-1.2,-2.9,-0.3,10.9,1.1,22.3,nt,nt,nt
C[C@]12CC[C@H](O)CC1=CC[C@@H]1[C@@H]2CC[C@]2(C)C(=O)CC[C@@H]12,-0.8,-1.2,-0.6,44.3,0.5,nt,nt,nt,nt
COC(=O)C1=C(c2ccc(C(C)=O)cc2)C[C@@H]2CC[C@H]1N2C(=O)NCc1ccc(C(F)(F)F)cc1,2.3,-0.8,-0.5,16.8,3.4,nt,nt,nt,nt
CCOCCCn1c(N)c(C(=O)Nc2sc3c(c2C(=O)OC)CCCC3)c2nc3ccccc3nc21,0.4,-1.2,8.3*,12.1,16.1,10.8,2.1,1.3,6.8
O=C1NC(=O)N(c2cccc(Cl)c2)C(=O)/C1=C\c1ccc(Sc2nc3ccccc3[nH]2)o1,-0.3,-1.9,0.8,4.1,24.2,21.4,nt,nt,nt
O=C1NC(=O)C(=Cc2ccc(N3CCN(C(=O)c4ccccc4)CC3)c([N+](=O)[O-])c2)C(=O)N1,1.0,1.9,12.9*,11.8,11.9,10.2,18.5*,0.7,4.9
COCC(=O)N1Cc2ccccc2-n2nncc2C1,nt,-1.0,0.0,nt,3.9,nt,nt,nt,nt
CC12CCC(=O)C=C1CCC1C2CCC2(C)C1CCC2(O)CC#N (centres undefined),nt,1.3,-0.3,nt,8.5,nt,nt,nt,nt
Clc1ccc(COC(Cn2ccnc2)c2ccc(Cl)cc2Cl)c(Cl)c1 (centres undefined),0.4,-1.6,42.5*,23.8,4.5,23.2,58.4*,13.5,46.1*
Cc1ccc(NC(=O)CN2C(=O)CN=C(c3ccccc3)c3cc(Cl)ccc32)cc1,nt,7.5,58.7*,18.6,7.3,21.0,80.6*,5.7,53.0*
N#Cc1cc2c(nc1SCC(=O)Nc1ccc(Cl)cc1)C1CCN2CC1,1.7,-1.8,9.2*,-0.7,6.9,0.8,15.1*,19.6*,9.5
NC(=O)OCCSc1nnc(-c2cccc(C(N)=S)c2)o1,-0.2,1.2,16.1*,10.1,2.5,-14.4,10.2*,0.9,-0.2
CCn1nc(/C=C/c2ccccc2)nc2c(=O)n(C)c(=O)nc1-2,nt,0.9,17.6*,21.6,-33.5,-2.3,36.5*,56.7*,6.0
CC12CC[C@H]3[C@@H](CCC4(O)C[C@H](O)CCC34/C=N/NC(=O)c3ccc(O)cc3)C1(O)CCC2C1=CC(=O)OC1 (some centres undefined),-0.4,1.3,0.6,0.1,14.5,nt,nt,nt,nt
COc1ccc2c(c1)[nH]c1c(C)nccc12,-0.3,0.2,0.0,8.1,-5.4,nt,nt,nt,nt
Cc1cccc(C(O)(C(=O)O)c2ccccc2)c1 (centres undefined),nt,-0.3,-0.3,nt,6.9,nt,nt,nt,nt
Cc1nccc2c1[nH]c1ccc(Br)cc12,-0.8,0.9,9.0*,21.5,-1.0,nt,17.1*,2.6,8.8
